# Reference: ChEMBL document CHEMBL2331406, “In vitro activity of scorpiand-like azamacrocycle derivatives in promastigotes and intracellular amastigotes of Leishmania infantum and Leishmania braziliensis” (Eur J Med Chem, 2013)
# The source made the active and inactive calls. The calls are words filed in the database; no cut-off is given here.
# What was measured:
# [1] = Inhibition of Escherichia coli Mn-SOD by […] reduction assay
# In short: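 Commercial Mn-SOD from Escherichia coli assayed by spectrophotometric NBT-reduction method, in which superoxide reduces NBT.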
# Leishmania braziliensis [2] = assay: Antileishmanial activity against amastigote form of Leishmania braziliensis MHOM/BR/1975/M2904 infected in J774.2 cells after 72 hrs by haemocytometric analysis; format: functional, cell-based, MHOM/BR/75/M2904; details: Leishmania braziliensis, MHOM/BR/75/M2904, J774.2, 72 h
# In short: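 J774.2 macrophages grown in MEM with 2 mM glutamine and 20% inactivated FCS at 37 °C in 5% CO2. Infected with stationary-phase promastigotes at 10:1 for 24 h, then washed free of non-phagocytosed parasites. Compounds at 1, 10, 25, 50 and 100 for 72 h. Amastigotes counted on methanol-fixed, Giemsa-stained preparations and % reduction taken vs untreated. IC50 by linear regression of Kc values; three separate determinations.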
# Leishmania braziliensis [3] = assay: Antileishmanial activity against promastigote form of Leishmania braziliensis MHOM/BR/1975/M2904 assessed as empty cytoplasmic at IC25 concentration after 96 hrs by MET microscopic analysis; format: functional; details: MHOM/BR/75/M2904
# In short: (§1)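 Promastigotes at 5 × 10^5 cells/mL in MTL medium with compound at IC25 for 96 h. Ultrastructure examined by transmission electron microscopy against untreated control parasites.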
# Leishmania braziliensis [4] = assay: Antileishmanial activity against promastigote form of […] MHOM/BR/1975/M2904 infected in J774.2 cells assessed as inhibition of number of amastigotes per host cell at IC25 concentration incubated for 12 hrs followed by compound washout measured after 48 hrs by microscopic analysis; format: functional, MHOM/BR/75/M2904
# In short: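 J774.2 cells seeded at 1 × 10^4 cells/well on coverslips and cultured 2 days. Infected with promastigotes at 10:1 with drug at IC25 added immediately, for 12 h at 37 °C in 5% CO2. Parasites and drug washed out, then grown 10 days with washing and fresh medium every 48 h. On methanol-fixed, Giemsa-stained slides, % infected cells and amastigotes per infected cell scored from more than 200 host cells. Three determinations.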
# J774.2 = assay: Cytotoxicity against mouse J774.2 cells after 72 hrs by PI-staining based flow cytometric analysis; format: cell-based; details: J774.2, 72 h
# In short: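 J774.2 macrophages (ECACC 91051511, female BALB/c mouse tumour) treated 72 h with 100, 50, 25, 10 and 1 of compound. Propidium iodide then fluorescein diacetate each added for 10 min at 28 °C in the dark. Cells pelleted at 400g, washed in PBS and analysed by flow cytometry. Viability % vs control; IC50 by linear regression of Kc values.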
# [5] = Ratio of compound selectivity index to glucantime selectivity index for amastigote form of Leishmania infantum MCAN/ES/2001/UCM-10 infected in J774.2 cells over mouse J774.2 cells
# In short: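 J774.2 macrophages in MEM + 2 mM glutamine + 20% inactivated FCS were infected with stationary-phase promastigotes (10:1) for 24 h at 37 °C, 5% CO2. After washing, compounds were added at […] for 72 h. Amastigote reduction was scored in methanol-fixed, Giemsa-stained preparations; IC50 by regression; triplicates. SI = J774.2 IC50 (72 h flow cytometry)/amastigote IC50; ratio is versus Glucantime SI.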
# [6] = Ratio of compound selectivity index to glucantime selectivity index for promastigote form of Leishmania infantum MCAN/ES/2001/UCM-10 over mouse J774.2 cells
# In short: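 J774.2 toxicity: 72 h at the same concentrations, viability by flow cytometry with propidium iodide/fluorescein diacetate; IC50 by linear regression. SI = macrophage IC50/parasite IC50; ratio is compound SI over Glucantime SI.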
# [7] = Ratio of compound selectivity index to glucantime selectivity index for axenic amastigote form of Leishmania infantum MCAN/ES/2001/UCM-10 over mouse J774.2 cells
# In short: (§2)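 Axenic amastigotes obtained by 3-day promastigote transformation in supplemented M199 + 10% heat-inactivated FCS, pH 5.4, 37 °C. […] Host toxicity: J774.2, 72 h, PI/FDA flow cytometry. SI = macrophage IC50/axenic amastigote IC50; ratio is compound SI over Glucantime SI.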
# Leishmania braziliensis [8] = assay: Antileishmanial activity against promastigote form of Leishmania braziliensis MHOM/BR/1975/M2904 assessed as change in lactate metabolite production at IC25 concentration after 96 hrs by H1-NMR analysis; format: functional, MHOM/BR/75/M2904
# In short: (§3)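 Promastigote cultures, initial 5 × 10^5 cells/mL, given the IC25 of compound; controls left untreated. Incubated 96 h at 28 °C, then centrifuged at 400g for 10 min. Excreted metabolites in the medium identified by 1H NMR spectra and compared with untreated control.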
# Leishmania braziliensis [9] = assay: Antileishmanial activity against promastigote form of Leishmania braziliensis MHOM/BR/1975/M2904 assessed as electro-dense vesicles at IC25 concentration after 96 hrs by MET microscopic analysis; format: functional; details: MHOM/BR/75/M2904; in short: as §1
# Leishmania infantum [10] = assay: Antileishmanial activity against promastigote form of Leishmania infantum MCAN/ES/2001/UCM-10 assessed as change in alanine metabolite production at IC25 concentration after 96 hrs by H1-NMR analysis; format: functional; in short: as §3
# Leishmania braziliensis [11] = assay: Antileishmanial activity against promastigote form of Leishmania braziliensis MHOM/BR/1975/M2904 after 72 hrs by haemocytometric analysis; format: functional; details: MHOM/BR/75/M2904, 72 h
# In short: (§4)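 Promastigotes grown at 28 °C in MTL medium with 10% inactivated FCS. Compounds in DMSO (0.1%), diluted in culture medium to 100, 50, 25, 10 and 1. Cells counted at 72 h in a Neubauer haemocytometric chamber. IC50 (50% inhibition) by linear regression of Kc values.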
# Leishmania infantum [12] = assay: Antileishmanial activity against axenic amastigote form of Leishmania infantum MCAN/ES/2001/UCM-10 after 72 hrs by haemocytometric analysis; format: functional, organism-based; details: Leishmania infantum, MCAN/ES/2001/UCM-10, 72 h
# In short: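 Axenic amastigotes made by culturing promastigotes 3 days at 37 °C in M199 with 10% heat-inactivated FCS plus organic acids, amino acids, sucrose, bicarbonate, MES, haemin and gentamicin, pH 5.4. Compound effect counted in a Neubauer haemocytometer chamber. IC50 by linear regression of Kc values at 1, 10, 25, 50 and 100.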
# Leishmania infantum [13] = assay: Antileishmanial activity against promastigote form of Leishmania infantum MCAN/ES/2001/UCM-10 after 72 hrs by haemocytometric analysis; format: functional, organism-based; details: Leishmania infantum, MCAN/ES/2001/UCM-10, 72 h; in short: as §4
# Leishmania infantum [14] = assay: Antileishmanial activity against promastigote form of Leishmania infantum MCAN/ES/2001/UCM-10 assessed as change in acetate metabolite production at IC25 concentration after 96 hrs by H1-NMR analysis; format: functional; in short: as §3
# [15] = target: Superoxide dismutase [Mn] (Escherichia coli) (UniProt P00448); assay: Inhibition of Escherichia coli Mn-SOD by NBT reduction assay
# Leishmania infantum [16] = assay: Antileishmanial activity against promastigote form of Leishmania infantum MCAN/ES/2001/UCM-10 assessed as increase in glycosomes at IC25 concentration after 96 hrs by […] electron microscopic analysis relative to control; format: functional, organism-based; in short: as §1
# [17] = Selectivity index, ratio of IC50 for mouse J774.2 cells to IC50 for axenic amastigote form of Leishmania infantum MCAN/ES/2001/UCM-10; format: toxicity; details: J774.2 cells, read-out: Ratio IC50; in short: as §2
# Chain of Superoxide dismutase [Mn] (Escherichia coli) (P00448 whole entry, looked up): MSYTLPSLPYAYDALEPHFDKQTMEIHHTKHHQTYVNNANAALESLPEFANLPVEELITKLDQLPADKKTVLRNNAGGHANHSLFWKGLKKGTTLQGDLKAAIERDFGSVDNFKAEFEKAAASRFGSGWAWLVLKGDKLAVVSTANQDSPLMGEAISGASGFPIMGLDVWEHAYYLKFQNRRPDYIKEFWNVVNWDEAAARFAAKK
IC50 [1] [µM],IC50 (Leishmania braziliensis [2]) [µM],IC50 (Leishmania braziliensis [11]) [µM],IC50 (Leishmania infantum [12]) [µM],IC50 (Leishmania infantum [13]) [µM],IC50 [15] [µM],Compound,Activity (Leishmania braziliensis [3]),inhibition (INH) (Leishmania braziliensis [4]) [%],IC50 (J774.2) [µM],Ratio [5],Ratio [6],Ratio [7],Activity (Leishmania braziliensis [8]) [%],Activity (Leishmania braziliensis [9]),Activity (Leishmania infantum [10]) [%],Activity (Leishmania infantum [14]) [%],Activity (Leishmania infantum [16]),selectivity ratio [17]
178,10.4,11.3,25.4,15.5,179,Cl.c1ccc(CNCCN2CCNCc3cccc(n3)CNCC2)nc1,Active,67,254,26,20,20,0,Active,12,-19,Active,10
641,10.3,23,15.9,18.8,641,Cl.c1cncc(CNCCN2CCNCc3cccc(n3)CNCC2)c1,Active,80,468,149,31,59,19,Active,-12,1,Active,29.4
408,16.6,12.3,28.1,21.7,408,Cl.c1cc2nc(c1)CNCCN(CCNCc1cccc3ccccc13)CCNC2,Active,59,365,42,23,26,0,Active,-18,-6,Active,13
381,10,11.8,29.2,18.9,381,Br.NCCN1CCNCc2cccc(n2)CNCC1,Active,55,232,18,15,16,6,Active,,,,8
